According to the EternaBench riboswitch data:

System: MS2 coat protein
Experiment: apparent Kd, MS2 coat protein; higher = weaker binding; RNA-MaP array; FMN 200 µM where present
How it was run: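 Each design was made on Illumina sequencing-chip clusters by stalled E. coli RNA polymerase and titrated with SNAP-549-labelled MS2 coat protein from 0.7 or 1.5 nM, doubling to 3 µM, in the absence and then the presence of constant ligand. The buffer was 100 mM Tris-HCl pH 7.5, 80 mM KCl, 4 mM MgCl2, BSA, DTT, yeast tRNA and Tween-20. The apparent Kd is the median of filtered per-cluster fits of binding curves, with green signal normalised to red-channel RNA signal and control-cluster median Fmax.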

[1] = designed as: OFF switch for flavin mononucleotide, no ligand
[2] = ligand present: flavin mononucleotide, designed as: OFF switch for flavin mononucleotide
[3] = designed as: ON switch for flavin mononucleotide, no ligand
[4] = ligand present: flavin mononucleotide, designed as: ON switch for flavin mononucleotide

Sequence | apparent Kd [1] [nM] | apparent Kd [2] [nM] | apparent Kd [3] [nM] | apparent Kd [4] [nM]
UGCGUUAAGCCCUUAAGUCGUCAACAUGAGGAUCACCCAUGUAGAAGGCAGCGGACGCGGCCGGCUGAGGAUAUACAUGUAGGU | 13.3 | 16.8 |  | 
CGAUUUUAUAGAGGAUAUGUUUAACAUGAGGAUCACCCAUGUGAGGUGGAAAUAUUUAAUUACAUACAGAAGGCUAUACAAUCG | 234 | 180 |  | 
CGGUCGAUAUCAGGAUAUCGAUUAAUUACAUGAGGAUCACCCAUGUUGACAAGGAAUAUAACAUGCGAGAAGGGAUUACGAUCG |  |  | 10.1 | 8.45
CGACUGUGAGGAUAUGGUGAGUAGUGCCUGAGCGCUGCUCACCAGAAGGCACAUGAGGAUCACCCAUGUAUGAC | 110 | 214 |  | 
CGAUAUAUGAAGGGCGAACACGCACAUGAGGAUCACCCAUGUAGAAGGCGAUCCGCAACGCGGAUCGAGGAUAUAUAGUAUACA | 35.6 | 42.4 |  | 
GCCUGCUGGCGAGGAUAUUCUGUGCGGUUUCGGCUCGUGUCUGUUACAUGAGGAUCACCCAUGUGGGAGAAGGUGUCUGUGGCC | 7.76 | 7.28 |  | 
GGUGCCAUGUAGAAGGCAGACCUGAUUCAGAUCUGAGGAUAUACAUGAGGAUCACCCAUGUAAAGGCACCGCACGAGAGUGCAA | 6.05 | 8.57 |  | 
AAGACACAUGAGGAUCACCCAUGUCAAGAGAGACGAGGAUAUCUGAAAAAAAAAAAAAAAGGAGAAGGCGUGAAAA |  |  | 109 | 51.1
GUUUAGUGAGGAUAUGUGGCGUGGAUCGAGCGCGGUCUGCUACAGAAGGCACAUGAGGAUCACCCAUGUUUCUC | 166 | 329 |  | 
UCCUUGUCCUGAGGAUAUCCGUGGUUACCUAAAGGAGAAGGCAGGACAUGAGGAUCACCCAUGUACCCAGAAAACGUGCAGAGU | 234 | 126 |  | 
AUGACAGGCAGAGCGCAACGGCGAACAUGAGGAUCACCCAUGUAGGAUAUGCUACACAAAGUGUAGCAGAAGGACAUGCGACGA | 48.3 | 206 |  | 
AUCUCAGGACGAGGAUAUCAAUACAUGAGGAUCACCCAUGUAUGACUACUGUGAUCCUUUAAGGCUGAGAAGGCGUCCCAAAUG | 20.2 | 60.8 |  | 
UCGUGAAGGAUAGGAUAUGGACAUGAGGAUCACCCAUGUACAUGGGAAUGAAUACUGAAUUUGUACUAGAAGGGUUACAUAAAU | 44.4 | 39.5 |  | 
CGAUAGGACAGAGGAUAUACGUGCUAGAGAUACUAGCAAAAUUACAACACAUGAGGAUCACCCAUGUAGAAGGCUGUCCUAUCG | 5.04 | 6.21 |  | 
AAUACAUGAGGAUCACCCAUGUAAAGAUCUGUUAAUAGAUGUGAGGAUAUACUAAAUUUUAGGUAGUAGAAGGCACUGGGUACA |  |  | 22.1 | 26
UAUGUAUUCGUAGGAUAUCCGUCGCCACCGUGUGGAGAAGGACGAACAUGAGGAUCACCCAUGUAUCAUGGUGUAGACAAUUUU | 77 | 135 |  | 
GUUGCUAUCGGAGGAUAUUCAUACCGGAAACGGACAUGAGGAUCACCCAUGUGCGGAAACGCUUGGGAGAAGGCCGAUAGCAAC |  |  | 210 | 22.1
UUGGUUGUCGUAGGAUAUGUAGGAUAUUCCUACAUGAGGAUCACCCAUGUUCGCAUGGAAGAAGGACAGAAUGACGAUGACCAG |  |  | 1110 | 27.1
CGGCAAAGGAAGGAUAUGCUAGACGAAAGUCUAGCAGAAGGUCCUACAUGAGGAUCACCCAUGUGUCCUAGCCG | 45.4 | 55.1 |  | 
AGGAAACAUGAGGAUCACCCAUGUAAAAGGUGGUUAGGAUAUGCAAAAAGAAAAAGAAAAGCAGAAGGGACAAGAA |  |  | 561 | 635
AGUACCAUGUAGAAGGGAUAUCUCAAAGAGAUAUCAGGAUAUACAUGAGGAUCACCCAUGUAAAUGUACUCCAGGAAACUGGAA | 19.8 | 55.3 |  | 
GUGGUCAGACAUGAGGAUCACCCAUGUGGAAUAAAUAACACACAGGAUAUGUAAUAUAGGAUAUAACAGAAGGGUGGAUUGGUG |  |  | 318 | 168
GGACAUGUCGUCUACAUGAGGAUCACCCAUGUCGAUAGACAUGAGGAUAUCGAUACAAAUUGUAUCGAGAAGGCAUGCAUGUCC |  |  | 44.9 | 23
AAAAGACAUGAGGAUCACCCAUGUAAAAACAUGAGAGGAUAUCAUCUGACUUCGGUCAGAUGAGAAGGCUCAUGUC |  |  | 48.7 | 26.9
CGCACUAUACAUGAGGAUCACCCAUGUAAUUAUGAGAUAGUCAGAAGGCAUUAUUAGUGAUUUAAUGAGGAUAUGAAUAGUGCG |  |  | 79.8 | 11.2
ACAUGAUACAAGAAGGAUGAAUUAGAUUUGAUCAUAGGAUAUUGUUAUAUUGUUUACUCUAAUAACAUGAGGAUCACCCAUGUA |  |  | 10.4 | 6.94
GAAGAUAUAGGAUAUACAUGAGGAUCACCCAUGUGAGUACGCAAGGCUAGAUCGCUUUGUAGAAGGAUAUACCG | 38.5 | 40.8 |  | 
UUAAUUAUACAAGGAUAUCUAUUGUUGUUUCGACUUACAUGAGGAUCACCCAUGUUAAUAUGUUUAGAGAAGGUGUAUUUUCAG |  |  | 55.1 | 35.8

Sequence | apparent Kd [1] [nM] | apparent Kd [2] [nM] | apparent Kd [3] [nM] | apparent Kd [4] [nM]
AAGAAGUGAGGAUAUCGAAGACUGUCGAAAAGACAGUCGAACGAGAAGGCACAUGAGGAUCACCCAUGUAAGAA | 24.1 | 34.5 |  | 
GGACGACACAUCUACAUGAGGAUCACCCAUGUCGAAAGACAUGAGGAUAUGCAUCCUAAUUGGAUGCAGAAGGCAUGGUCGUCC |  |  | 1210 | 70.3
CUCUUGUGAGGAUAUGCUGCUCGUCACGAAAGUGAUGAGUAGCAGAAGGCACAUGAGGAUCACCCAUGUAAAUA | 93.7 | 21.7 |  | 
AAUAUAAGAGCUGGAAAUACUCAAACAUGAGGAUCACCCAUGUAGGAUAUCAGCACGAUAAGUGCUGAGAAGGACAUCCAGCUC | 15 | 15.4 |  | 
GUUAUAACAGUCAGGAUAUUUAAGCUUAUCGAGCUAGAGAAGGGACAUGAGGAUCACCCAUGUAGCCUCGUUAG | 16 | 17.1 |  | 
GAAAUACAUGAGGAUCACCCAUGUAAGGAUAUGCUAGCGGUCGGCUGACUGACUGCUAGCAGAAGGUACAUGAU | 80.9 | 108 |  | 
CGAAAUGAUAGAGGAUAUGUUAUACAUGAGGAUCACCCAUGUUUAAUGGGAUUAAUAAAUAUCUUACAGAAGGCUAUUCAAUCG | 32 | 20.7 |  | 
AAGGUGUUAGGAUAUCGAAGGUUGUGGCAGGCGGGAAUUUGCGAGAAGGAACAUGAGGAUCACCCAUGUAAAAU | 24.4 | 25.8 |  | 
UAAAUGUGAGGAUAUCAGGUGUGCUAGAAUACUGGUACAUCUGAGAAGGCACAUGAGGAUCACCCAUGUUCCUU | 16.4 | 41 |  | 
UUCCGGCGUGUAGGAUAUGGAUCCGAUUAGGAUCCAGAAGGACAUGAGGAUCACCCAUGUACAUGUAAACAGUCAUCACCGGAC | 9.63 | 87.3 |  | 
ACAUGUACAGGAUAUACAUGAGUGAUACACGUAUUUCCACUACAUGAGGAUCACCCAUGUAGAAGGGUACAUGA | 50.2 | 19.5 |  | 
UUUUAACAUGAGGAUCACCCAUGUCGUUCAAAUCAAGGAUAUCAAGCGUGUGCACACGCCUGAGAAGGUGAAGCUC |  |  | 55.8 | 98.9
CUUUUGUGAGGAUAUCAGUAGUAAAGAAAUAAAAUUACUACUGAGAAGGCACAUGAGGAUCACCCAUGUUCCUC | 36.2 | 192 |  | 
GUCUCACAUGAGGAUCACCCAUGUGAGGAUAUGGAUUCGCUGGCCGUAGCCAGUGGAUCCAGAAGGCGCGUGAU | 59.1 | 58.8 |  | 
GCAUGGAAAGUGAGGAUAUACCACUGGAUACAGUGGUAGAAGGCACAUGAGGAUCACCCAUGUUUCUACCAUGC | 13.4 | 19.1 |  | 
CUCGGACAUGAGGAUCACCCAUGUGAGGAUAUGGUGCUAUCGUCAUUAGACGAUUGCGUUAGAAGGCAUAUUUU | 28.7 | 27.1 |  | 
GGUCCAUCAUGAGGAUAUGGCACCUUAUUGGUGCCAGAAGGCAUGUCUAUAGACAUGAGGAUCACCCAUGUGAUAAAUUGGACC |  |  | 523 | 49.9
GUAGCUAUCGCAGGAUAUCCUCAGGCGAAAGCCACAUGAGGAUCACCCAUGUAAAUUAAGAAUUUGGAGAAGGGCGAUAGCUAC |  |  | 479 | 27.3
CAGCGCUGUCGAGAGGAUAUGCUGUGAUGGACAUGAGGAUCACCCAUGUUAGCGAUAGCAUUACUGUAGAAGGCUCUACAGCUGC |  |  | 13.4 | 12.8
AAUUCACAUGAGGAUCACCCAUGUCAGGAUAUGGUUUUAUUUUUUUCUUUUCUUGAUUCCAGAAGGGACAGCUA | 108 | 59.2 |  | 
CAAUUUAUGUCAGGAUAUACAAUACAAUGAUUAGUAGAAGGGAUUAAUACAUGAGGAUCACCCAUGUCAUGUGUCAUAGUAACC | 23.9 | 19.4 |  | 
GUGGUGCAUAUACGUGGAUGUACAUGAGGAUCACCCAUGUAAGAGGAUAUGCGGAUACUAGCUCAGCAGAAGGCUUACAACUGA | 11.3 | 41 |  | 
UUGUUUCGUCAUUAACAUGAGGAUCACCCAUGUAUCGUCUCAAAGGAUAUAUAUGCUUGUUUGCUAUAGAAGGUUGAUUGUUGU |  |  | 71.2 | 67.2
GCCAUCGCAUGAGGAUAUGGCACCGGUUCGGUGCCAGAAGGCAUGUCAAAUGACAUGAGGAUCACCCAUGUAGUUAAGAUGGCA |  |  | 215 | 14.7
GGACCGCGCAGAGUUGGCGGUCGGCAGGAUAUGACAUGAGGAUCACCCAUGUGAACUCCAUUGGGUCAGAAGGGCCACGACACA | 22.4 | 107 |  | 
GCUAUAGAUGUAGGAUAUCAUAUAGAAGCUAUGUGAGAAGGACAUGAGGAUCACCCAUGUCAAUGGAUGGAGCGAAGUUAUGGC | 43.4 | 57.7 |  | 
AUAUCCGAAGCAGGAUAUCGACGAGGUGUCGAGGUAGAGCGUAUUCACAUGAGGAUCACCCAUGUCGAGAAGGGCUACAGGAUA | 56.5 | 15.9 |  | 
